Laboratory results as given in paper PMC11529822 (Lab on a Chip, 2024).

Assays:
[1] = tested on: MDA-MB-231, HepG2/C3A and HS-5 cells; assay: Tissue chip dose response, summary across all three compartments; type: cell-based; conditions: Homo sapiens, read-out: IC50 values across all compartments
Method in brief: (§1)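 Tumour compartment: MDA-MB-231 spheroids (10 × 10^3 cells, formed 4 days before seeding) in 3.5 mg mL−1 collagen. Liver (HepG2/C3A) and stroma (HS-5) compartments: 15 × 10^3 single cells in the same collagen. Medium 1:1 EMEM:DMEM under rocker-driven gravity flow. Test compound medium from day 1, replenished every 2 days, 5 days total. Four concentrations including control, 2–4 replicates; single-dose runs at 50 μM. PrestoBlue 15% v/v, 1 h, ex 560/em 590 nm; AUC computed.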

[2] = Tissue chip liver compartment: viability of HepG2/C3A cells in collagen; type: cell-based, human; conditions: human
Method in brief: as §1

[3] = Tissue chip bone marrow stroma compartment: viability of HS-5 cells in collagen; type: cell-based, human; parameters: AUC HS-5: unit not given beside the values; conditions: human
Method in brief: as §1

HepG2/C3A liver cells = assay: Tissue chip liver compartment: viability of HepG2/C3A cells in collagen; type: cell-based, human; conditions: for IC50: Homo sapiens, HepG2/C3A, read-out: IC50 HepG2/C3A; for AUC HepG2/C3A: area under the dose-response curve, tissue chip, liver compartment
Method in brief: as §1

[4] = tested on: MDA-MB-231 breast cancer cells; type: cell-based, human; conditions: for IC50: Homo sapiens, MDA-MB-231, read-out: IC50 MDA-MB-231; for AUC MDA-MB-231: area under the dose-response curve, tissue chip, tumor compartment
Method in brief: as §1

[5] = tested on: HS-5 bone marrow stromal cells; assay: Tissue chip bone marrow stroma compartment: viability of HS-5 cells in collagen; type: cell-based, human; parameters: AUC HS-5: unit not given beside the values; conditions: for IC50: Homo sapiens, HS5, read-out: IC50 HS-5; for AUC HS-5: area under the dose-response curve, tissue chip, bone marrow stroma compartment
Method in brief: as §1

IC50 [1] [nM]	IC50 (HepG2/C3A liver cells) [nM]	IC50 [4] [nM]	IC50 [5] [nM]	Compound	viability at 5 days, 50 μM [2] [%]	viability at 5 days, 50 μM [3] [%]	AUC HepG2/C3A (HepG2/C3A liver cells)	AUC MDA-MB-231 [4]	AUC HS-5 [5]
1000 to 10000				O=c1[nH]cc(F)c(=O)[nH]1 [5-FU, 5-fluorouracil]	20	24			
	231	5.5	4.6	COc1cccc2c1C(=O)c1c(O)c3c(c(O)c1C2=O)C[C@@](O)(C(=O)CO)C[C@@H]3O[C@H]1C[C@H](N)[C@H](O)[C@H](C)O1 [Doxorubicin, doxorubicin]			0.72	0.47	0.45
	12.2	0.06	> 1000	CC(=O)Nc1cccc(-n2c(=O)n(C3CC3)c(=O)c3c(Nc4ccc(I)cc4F)n(C)c(=O)c(C)c32)c1 [Trametinib, trametinib]			0.75	0.63	0.98
